The list is not random: actives were taken first. Their share in the collection is about 2.3%.
EWS-Fli inh = EWS/Fli-driven NR0B1 reporter inhibitors, primary screen, A673 cells, NR0B1 luciferase, luminescence, MLPCN library; viability-normalised; inhibition, % at 12.6 µM; 350,000 compounds, 0.67% hits; AID 651661, 2012;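 active = mean inhibition of at least 50% after viability correction, with every replicate also passing that limit; inconclusive = mean reaches 50% but only one of two replicates passes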;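 note: firefly luciferase signal divided by Alamar Blue viability fluorescence both relative to DMSO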
FN deposit inh = inhibitors of fibronectin matrix deposition, primary screen, AH1F cells, Alexa488-fibronectin fluorescence, plate reader; AH1F fibroblasts, overnight; inhibition, % at 12.6 µM; 350,000 compounds, 0.086% hits; AID 743247, 2014;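 active = mean inhibition across replicates of 30% or more, regardless of how many single replicates reach that level; inconclusive = mean under 30% yet at least half of replicates reach 30%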;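 note: positive control wells lacked labelled fibronectin entirely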
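Assay system: AH1F fibroblasts assembling fluorescent fibronectin matrix; Amount: 10000 AH1F cells per well; Buffer or medium: DMEM, 2% serum; Probe or stimulus: Alexa488-fibronectin, 24 nM final in well; Doses: single compound dose, delivered by pin transfer; Incubation: 1 h adhesion, overnight exposure; Measured by: fluorescence 485/525 nm; Read-out: fibronectin deposition inhibition.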
LGR2 antag = inhibitors of bursicon-induced LGR2 CRE-luciferase signal, primary screen, cell-based, HEK293, CRE-luciferase reporter, bursicon stimulation; Drosophila bursicon receptor LGR2 (rickets); bursicon-stimulated, 4 h; inhibition, % at 9.99 µM; 380,000 compounds, 0.35% hits;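 active = drop in luminescence signal, shown as inhibition above about 50% in the replicate tests, limit read from the data, passing the limit was not always enough; inconclusive = probably only some replicates passing the limit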;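 note: agonist challenge used bursicon conditioned medium at about half maximal strength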
XiGFP reactiv = activators of inactive X chromosome reactivation, primary screen, imaging, XiGFP fibroblasts, GFP high-content imaging, set 2; XiGFP mouse fibroblasts, % GFP-positive cells imaging, 3 d; cells co-treated with 5-aza-dC sensitizer; scaled so ellipticine positive control = 100%; activation, % at 7.58 µM; 360,000 compounds, 0.055% hits; AID 743238, 2013;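 active = mean normalized replicate activation at least 10% and every replicate at or above 10%; inconclusive = only one of the two criteria met; inactive = mean below 10% and not all replicates reach 10%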;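 note: 0% = median of on-plate neutral control wells and 100% = ellipticine 6 µM median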
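Schedule: 3 d treatment, 15 min room-temperature fixation; system: 68-5-11 XiGFP fibroblast line; buffer or medium: DMEM plus 5-aza-dC sensitizer; control set: ellipticine 6 µM positive control; compound: one concentration, pinned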
TROY NFkB inh = inhibitors of TROY-driven NF-kB signaling, primary screen, Q293 LMP1-TROYcd cells, NF-kB luciferase, uHTS; Q293 LMP1-TROYcd NF-kB luciferase reporter, 4 h; inhibition, % at 10 µM; 360,000 compounds, 0.98% hits; AID 1347056, 2019;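 active = compounds whose plate-normalised and pattern-corrected inhibition of the luciferase reporter signal at the single screening dose is 50% or more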
TWEAK Fn14 block = inhibitors of TWEAK-Fn14 signaling, primary screen, luciferase reporter cells, uHTS | TWEAK-stimulated Fn14 reporter cells, luciferase luminescence, 8 h | inhibition, % at 10 µM | 360,000 compounds, 2% hits | AID 1159606, 2016; in the data active = inhibition above about 50%
Numbers without * were called inactive; ! = not active in a repeat.

For COc1ccc(-c2c(C)nc3c(-c4ccc(F)cc4)cnn3c2N)cc1 the results were EWS-Fli inh -139, FN deposit inh 16, LGR2 antag -74, XiGFP reactiv 0, TROY NFkB inh 55* and TWEAK Fn14 block 46.
`C[C@@H]1CCCCO[C@H](CN(C)S(=O)(=O)c2cccs2)[C@@H](C)CN([C@@H](C)CO)C(=O)c2cc(NC(=O)CCC(F)(F)F)ccc2O1` gave EWS-Fli inh -1, LGR2 antag 1 and XiGFP reactiv 0.
For C=CCNc1ccc(N2C(=O)C3CCC(C)CC3C2=O)cc1[N+](=O)[O-] (stereo unspecified) the results were EWS-Fli inh 3, FN deposit inh 9, LGR2 antag -13 and XiGFP reactiv 0.
`Fc1ccc(-c2cnn3c(-c4ccncc4)ccnc23)cc1` gave EWS-Fli inh 19, FN deposit inh -12, LGR2 antag -56, XiGFP reactiv 0, TROY NFkB inh -8 and TWEAK Fn14 block 61*.
For CC(NC(=S)N1CCN(c2ccccc2)CC1)c1ccccc1 (stereo unspecified) the results were EWS-Fli inh 0, FN deposit inh 2, LGR2 antag inconclusive, XiGFP reactiv 0, TROY NFkB inh 8 and TWEAK Fn14 block 65*.
`CCOC(=O)c1cn[nH]c1NC(=S)Nc1ccc(Cl)cc1` gave EWS-Fli inh -109, FN deposit inh -9, LGR2 antag -16, XiGFP reactiv 0, TROY NFkB inh 61* and TWEAK Fn14 block 60*.
For CC(=O)N1c2ccc(S(=O)(=O)NCC3CCC(C(=O)Nc4cc(C)ccn4)CC3)cc2CC1C (stereo unspecified) the results were FN deposit inh 4, LGR2 antag 31, XiGFP reactiv 0, TROY NFkB inh 30 and TWEAK Fn14 block 56*.
For CCOc1ccccc1CNc1ncnc2ccc(-c3c(C)noc3C)cc12 the results were EWS-Fli inh 28, FN deposit inh 7, LGR2 antag 3, XiGFP reactiv 0, TROY NFkB inh 62* and TWEAK Fn14 block 82*.
Screening Cc1sc2ncnc(Sc3ccccc3C(=O)O)c2c1C returned EWS-Fli inh 1, FN deposit inh -1, LGR2 antag 13, XiGFP reactiv 0, TROY NFkB inh -9 and TWEAK Fn14 block 11.
Screening COCCn1c(C)cc(C(=O)COC(=O)c2ccc(Br)o2)c1C returned EWS-Fli inh 2, LGR2 antag -7, XiGFP reactiv 0, TROY NFkB inh 55* and TWEAK Fn14 block 55*.
For C[C@@H]1CN([C@@H](C)CO)C(=O)c2cc(NC(=O)CCCN(C)C)ccc2O[C@@H](C)CCCCO[C@@H]1CN(C)C(=O)NC1CCCCC1 the results were EWS-Fli inh -2, FN deposit inh 1, LGR2 antag 2 and XiGFP reactiv 0.
`CC(=O)Nc1cccc(-c2cn3ccc(C)cc3n2)c1` gave EWS-Fli inh -113, FN deposit inh 3, LGR2 antag -96, XiGFP reactiv 0, TROY NFkB inh -40 and TWEAK Fn14 block -24.
COc1ccccc1C=NN1C(=O)CSC1=S was read as EWS-Fli inh 0, LGR2 antag -3, XiGFP reactiv 1, TROY NFkB inh -16 and TWEAK Fn14 block -7.
Screening c1cncc(-c2ccc(C3[C@@H]4CN(Cc5nccs5)C[C@H]3N4)cc2)c1 (stereo partly specified) returned EWS-Fli inh 18, FN deposit inh 9, LGR2 antag 13 and XiGFP reactiv 0.
CN(C)CC(=O)Nc1ccc2c(c1)[C@H]1C[C@@H](CC(=O)NCCc3ccccc3)O[C@H](CO)[C@H]1O2 was read as EWS-Fli inh -6, LGR2 antag 16 and XiGFP reactiv 0.
For O=C(O)COc1ccccc1/C=C1\C(=O)Nc2ccc(Br)cc21 the results were EWS-Fli inh 5, FN deposit inh 4, LGR2 antag -3, XiGFP reactiv 0, TROY NFkB inh 13 and TWEAK Fn14 block 36.
O=C(Nc1nc(-c2cccs2)cs1)c1ccc(S(=O)(=O)N2CCCCC2)cc1 was read as EWS-Fli inh -12, FN deposit inh 8, LGR2 antag 12, XiGFP reactiv 0, TROY NFkB inh 38 and TWEAK Fn14 block 59*.
Screening O=C(Nc1ccccc1)C1=C[C@@H](C2CCCCC2)C[C@@H](OCc2ccc(CO)cc2)O1 returned EWS-Fli inh -112, FN deposit inh -9, LGR2 antag -17, XiGFP reactiv 0, TROY NFkB inh 73* and TWEAK Fn14 block 57*.
`COc1ccc(/C(O)=C2/C(=O)C(=O)N(Cc3ccco3)C2c2cccs2)cc1` (stereo unspecified) gave FN deposit inh -4, TROY NFkB inh -37 and TWEAK Fn14 block -10.
`c1ccc(-c2cc3n(c2)CCc2ccccc2-3)cc1` gave LGR2 antag 66*, TROY NFkB inh 24 and TWEAK Fn14 block 83*.
Screening COc1ccc(C(=O)SC2=NCCS2)cc1 returned EWS-Fli inh 2, LGR2 antag -5, TROY NFkB inh 34 and TWEAK Fn14 block 54*.
COc1cccc2sc(Nc3nc4ccc(NC(C)=O)cc4s3)nc12 was read as EWS-Fli inh -3, FN deposit inh -37, XiGFP reactiv 1, TROY NFkB inh -40 and TWEAK Fn14 block 51*.
Cc1cc(N/N=C/c2ccc([N+](=O)[O-])o2)nc2ccccc12 was read as EWS-Fli inh -25, FN deposit inh -25, LGR2 antag -3, XiGFP reactiv 43*, TROY NFkB inh -18 and TWEAK Fn14 block -15.
`COc1ccc2c3c(n(C)c2c1)[C@@H](CO)NCC31CCN(S(=O)(=O)c2cccc(C)c2)CC1` gave EWS-Fli inh 1, FN deposit inh 11, LGR2 antag -16 and XiGFP reactiv 0.
`COc1ccc(NC(=O)O/N=C/c2c(C)nn(C(C)(C)C)c2C)cc1` gave EWS-Fli inh -52, FN deposit inh 6, XiGFP reactiv 0, TROY NFkB inh 65* and TWEAK Fn14 block -10.
`CO[C@H]1CN(C)C(=O)c2ccc(NC(=O)Nc3ccc(Cl)c(Cl)c3)cc2OC[C@H](C)NC[C@@H]1C` gave EWS-Fli inh 69*, FN deposit inh 31*!, LGR2 antag 22 and XiGFP reactiv 0.
Screening Cc1noc(C)c1NC(=O)N(C)C[C@H]1Oc2c(NS(=O)(=O)c3ccc(Cl)cc3)cccc2C(=O)N([C@@H](C)CO)C[C@H]1C returned EWS-Fli inh -7, FN deposit inh -7, LGR2 antag -14 and XiGFP reactiv -1.
C[C@H](CO)N1C[C@H](C)[C@@H](CN(C)Cc2ccccc2)OCCCC[C@H](C)Oc2ccc(NS(=O)(=O)c3cn(C)cn3)cc2C1=O was read as EWS-Fli inh 4, FN deposit inh -2, LGR2 antag -2 and XiGFP reactiv 0.
For COC(=O)C[C@H]1CC[C@@H]2[C@H](COc3ccc(NC(=O)c4ccc(F)c(F)c4)cc3C(=O)N2C)O1 the results were EWS-Fli inh -8, FN deposit inh 11, LGR2 antag -9 and XiGFP reactiv 0.

High-throughput results: PubChem BioAssay, several laboratories
